Data as given in ChEMBL document CHEMBL1828568, “Novel imaging agents for β-amyloid plaque based on the N-benzoylindole core” (Bioorg Med Chem Lett, 2011).
Values belong to the compound of their own block, whether it stands above or below them.

Key:
[1] = Displacement of [125I]TZDM from amyloid beta (1 to 40) aggregates after 2 hrs by gamma counting
Outline: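 Competition binding against [125I]TZDM as radiolabeled standard, using Aβ1–40 aggregates; run in triplicate, results as mean ± SD.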

[2] = Octanol-phosphate buffer partition coefficient, log D of the compound at pH 7.4; format: physicochemical
Outline: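 Radioiodinated tracer partitioned between n-octanol and PBS at pH 7.4; log D reported as mean ± SD.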

Blood [3] = assay: Biodistribution in Kunming mouse blood at 1 uCi, iv after 2 mins by gamma counting; format: ADME, organism-based; conditions: in vivo
Outline: (§1)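 125I-labeled tracer given intravenously to normal mice. Organs and blood were sampled at 2, 15, 30, 60, 120 and 240 min after injection. Uptake is expressed as % ID/g, averaged over 5 mice ± SD.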

Blood [4] = assay: Biodistribution in Kunming mouse blood at 1 uCi, iv after 15 mins by gamma counting; format: ADME, organism-based; conditions: in vivo, 0.25 h; outline: as §1
Blood [5] = assay: Biodistribution in Kunming mouse blood at 1 uCi, iv after 30 mins by gamma counting; format: ADME, organism-based; conditions: in vivo, 0.5 h; outline: as §1
Blood [6] = assay: Biodistribution in Kunming mouse blood at 1 uCi, iv after 60 mins by gamma counting; format: ADME, organism-based; conditions: in vivo, 1 h; outline: as §1
Blood [7] = assay: Biodistribution in Kunming mouse blood at 1 uCi, iv after 120 mins by gamma counting; format: ADME, organism-based; conditions: in vivo, 2 h; outline: as §1
Blood [8] = assay: Biodistribution in Kunming mouse blood at 1 uCi, iv after 240 mins by gamma counting; format: ADME, organism-based; conditions: in vivo, 4 h; outline: as §1
Brain [9] = assay: Biodistribution in Kunming mouse brain at 1 uCi, iv after 2 mins by gamma counting; format: ADME, organism-based; conditions: in vivo; outline: as §1
Brain [10] = assay: Biodistribution in Kunming mouse brain at 1 uCi, iv after 15 mins by gamma counting; format: ADME, organism-based; conditions: in vivo, 0.25 h; outline: as §1
Brain [11] = assay: Biodistribution in Kunming mouse brain at 1 uCi, iv after 30 mins by gamma counting; format: ADME, organism-based; conditions: in vivo, 0.5 h; outline: as §1
Brain [12] = assay: Biodistribution in Kunming mouse brain at 1 uCi, iv after 60 mins by gamma counting; format: ADME, organism-based; conditions: in vivo, 1 h; outline: as §1
Brain [13] = assay: Biodistribution in Kunming mouse brain at 1 uCi, iv after 120 mins by gamma counting; format: ADME, organism-based; conditions: in vivo, 2 h; outline: as §1
Brain [14] = assay: Biodistribution in Kunming mouse brain at 1 uCi, iv after 240 mins by gamma counting; format: ADME, organism-based; conditions: in vivo, 4 h; outline: as §1
Heart [15] = assay: Biodistribution in Kunming mouse heart at 1 uCi, iv after 2 mins by gamma counting; format: ADME, organism-based; conditions: in vivo; outline: as §1
Heart [16] = assay: Biodistribution in Kunming mouse heart at 1 uCi, iv after 15 mins by gamma counting; format: ADME, organism-based; conditions: in vivo, 0.25 h; outline: as §1
Heart [17] = assay: Biodistribution in Kunming mouse heart at 1 uCi, iv after 30 mins by gamma counting; format: ADME, organism-based; conditions: in vivo, 0.5 h; outline: as §1
Heart [18] = assay: Biodistribution in Kunming mouse heart at 1 uCi, iv after 60 mins by gamma counting; format: ADME, organism-based; conditions: in vivo, 1 h; outline: as §1
Heart [19] = assay: Biodistribution in Kunming mouse heart at 1 uCi, iv after 120 mins by gamma counting; format: ADME, organism-based; conditions: in vivo, 2 h; outline: as §1
Heart [20] = assay: Biodistribution in Kunming mouse heart at 1 uCi, iv after 240 mins by gamma counting; format: ADME, organism-based; conditions: in vivo, 4 h; outline: as §1
Liver [21] = assay: Biodistribution in Kunming mouse liver at 1 uCi, iv after 2 mins by gamma counting; format: ADME, organism-based; conditions: in vivo; outline: as §1
Liver [22] = assay: Biodistribution in Kunming mouse liver at 1 uCi, iv after 15 mins by gamma counting; format: ADME, organism-based; conditions: in vivo, 0.25 h; outline: as §1
Liver [23] = assay: Biodistribution in Kunming mouse liver at 1 uCi, iv after 30 mins by gamma counting; format: ADME, organism-based; conditions: in vivo, 0.5 h; outline: as §1
Liver [24] = assay: Biodistribution in Kunming mouse liver at 1 uCi, iv after 60 mins by gamma counting; format: ADME, organism-based; conditions: in vivo, 1 h; outline: as §1
Liver [25] = assay: Biodistribution in Kunming mouse liver at 1 uCi, iv after 120 mins by gamma counting; format: ADME, organism-based; conditions: in vivo, 2 h; outline: as §1
Liver [26] = assay: Biodistribution in Kunming mouse liver at 1 uCi, iv after 240 mins by gamma counting; format: ADME, organism-based; conditions: in vivo, 4 h; outline: as §1
Spleen [27] = assay: Biodistribution in Kunming mouse spleen at 1 uCi, iv after 2 mins by gamma counting; format: ADME, organism-based; conditions: in vivo; outline: as §1
Spleen [28] = assay: Biodistribution in Kunming mouse spleen at 1 uCi, iv after 15 mins by gamma counting; format: ADME, organism-based; conditions: in vivo, 0.25 h; outline: as §1
Spleen [29] = assay: Biodistribution in Kunming mouse spleen at 1 uCi, iv after 30 mins by gamma counting; format: ADME, organism-based; conditions: in vivo, 0.5 h; outline: as §1
Spleen [30] = assay: Biodistribution in Kunming mouse spleen at 1 uCi, iv after 60 mins by gamma counting; format: ADME, organism-based; conditions: in vivo, 1 h
Outline: (§2)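 Radioiodinated tracers given intravenously to normal mice; organs taken at 2, 15, 30, 60, 120 and 240 min after injection. Uptake expressed as % ID/g, mean ± SD of 5 mice; stomach values carry a table footnote.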

Spleen [31] = assay: Biodistribution in Kunming mouse spleen at 1 uCi, iv after 120 mins by gamma counting; format: ADME, organism-based; conditions: in vivo, 2 h; outline: as §1
Spleen [32] = assay: Biodistribution in Kunming mouse spleen at 1 uCi, iv after 240 mins by gamma counting; format: ADME, organism-based; conditions: in vivo, 4 h; outline: as §1
Lung [33] = assay: Biodistribution in Kunming mouse lung at 1 uCi, iv after 2 mins by gamma counting; format: ADME, organism-based; conditions: in vivo; outline: as §1
Lung [34] = assay: Biodistribution in Kunming mouse lung at 1 uCi, iv after 15 mins by gamma counting; format: ADME, organism-based; conditions: in vivo, 0.25 h; outline: as §1
Lung [35] = assay: Biodistribution in Kunming mouse lung at 1 uCi, iv after 30 mins by gamma counting; format: ADME, organism-based; conditions: in vivo, 0.5 h; outline: as §1
Lung [36] = assay: Biodistribution in Kunming mouse lung at 1 uCi, iv after 60 mins by gamma counting; format: ADME, organism-based; conditions: in vivo, 1 h; outline: as §1
Lung [37] = assay: Biodistribution in Kunming mouse lung at 1 uCi, iv after 120 mins by gamma counting; format: ADME, organism-based; conditions: in vivo, 2 h; outline: as §1
Lung [38] = assay: Biodistribution in Kunming mouse lung at 1 uCi, iv after 240 mins by gamma counting; format: ADME, organism-based; conditions: in vivo, 4 h; outline: as §1
Kidney [39] = assay: Biodistribution in Kunming mouse kidney at 1 uCi, iv after 2 mins by gamma counting; format: ADME, organism-based; conditions: in vivo; outline: as §1
Kidney [40] = assay: Biodistribution in Kunming mouse kidney at 1 uCi, iv after 15 mins by gamma counting; format: ADME, organism-based; conditions: in vivo, 0.25 h; outline: as §1
Kidney [41] = assay: Biodistribution in Kunming mouse kidney at 1 uCi, iv after 30 mins by gamma counting; format: ADME, organism-based; conditions: in vivo, 0.5 h; outline: as §1
Kidney [42] = assay: Biodistribution in Kunming mouse kidney at 1 uCi, iv after 60 mins by gamma counting; format: ADME, organism-based; conditions: in vivo, 1 h; outline: as §1
Kidney [43] = assay: Biodistribution in Kunming mouse kidney at 1 uCi, iv after 120 mins by gamma counting; format: ADME, organism-based; conditions: in vivo, 2 h; outline: as §1
Kidney [44] = assay: Biodistribution in Kunming mouse kidney at 1 uCi, iv after 240 mins by gamma counting; format: ADME, organism-based; conditions: in vivo, 4 h; outline: as §1
Stomach [45] = assay: Biodistribution in Kunming mouse stomach assessed per organ at 1 uCi, iv after 2 mins by gamma counting; format: ADME, organism-based; conditions: in vivo; outline: as §2
Stomach [46] = assay: Biodistribution in Kunming mouse stomach assessed per organ at 1 uCi, iv after 15 mins by gamma counting; format: ADME, organism-based; conditions: in vivo, 0.25 h; outline: as §2
Stomach [47] = assay: Biodistribution in Kunming mouse stomach assessed per organ at 1 uCi, iv after 30 mins by gamma counting; format: ADME, organism-based; conditions: in vivo, 0.5 h; outline: as §2
Stomach [48] = assay: Biodistribution in Kunming mouse stomach assessed per organ at 1 uCi, iv after 60 mins by gamma counting; format: ADME, organism-based; conditions: in vivo, 1 h; outline: as §2
Stomach [49] = assay: Biodistribution in Kunming mouse stomach assessed per organ at 1 uCi, iv after 120 mins by gamma counting; format: ADME, organism-based; conditions: in vivo, 2 h; outline: as §2
Stomach [50] = assay: Biodistribution in Kunming mouse stomach assessed per organ at 1 uCi, iv after 240 mins by gamma counting; format: ADME, organism-based; conditions: in vivo, 4 h; outline: as §2
Muscle tissue [51] = assay: Biodistribution in Kunming mouse muscle at 1 uCi, iv after 2 mins by gamma counting; format: ADME, organism-based; conditions: in vivo; outline: as §1
Muscle tissue [52] = assay: Biodistribution in Kunming mouse muscle at 1 uCi, iv after 15 mins by gamma counting; format: ADME, organism-based; conditions: in vivo, 0.25 h; outline: as §1
Muscle tissue [53] = assay: Biodistribution in Kunming mouse muscle at 1 uCi, iv after 30 mins by gamma counting; format: ADME, organism-based; conditions: in vivo, 0.5 h; outline: as §1
Muscle tissue [54] = assay: Biodistribution in Kunming mouse muscle at 1 uCi, iv after 60 mins by gamma counting; format: ADME, organism-based; conditions: in vivo, 1 h; outline: as §1
Muscle tissue [55] = assay: Biodistribution in Kunming mouse muscle at 1 uCi, iv after 120 mins by gamma counting; format: ADME, organism-based; conditions: in vivo, 2 h; outline: as §1
Muscle tissue [56] = assay: Biodistribution in Kunming mouse muscle at 1 uCi, iv after 240 mins by gamma counting; format: ADME, organism-based; conditions: in vivo, 4 h; outline: as §1

Ki [1]: 60.8 nM
SMILES: COc1ccc(/C=C/C(=O)n2ccc3cc(OC)ccc32)cc1

logD [2]: 2.53 | Drug uptake (Blood [3]): 14.13 % ID/g | Drug uptake (Blood [4]): 3.91 % ID/g | Drug uptake (Blood [5]): 3.75 % ID/g | Drug uptake (Blood [6]): 2.88 % ID/g | Drug uptake (Blood [7]): 1.61 % ID/g | Drug uptake (Blood [8]): 1.07 % ID/g | Drug uptake (Brain [9]): 2 % ID/g | Drug uptake (Brain [10]): 1.98 % ID/g | Drug uptake (Brain [11]): 1.57 % ID/g | Drug uptake (Brain [12]): 0.77 % ID/g | Drug uptake (Brain [13]): 0.33 % ID/g | Drug uptake (Brain [14]): 0.17 % ID/g | Drug uptake (Heart [15]): 10.72 % ID/g | Drug uptake (Heart [16]): 2.9 % ID/g | Drug uptake (Heart [17]): 2.07 % ID/g | Drug uptake (Heart [18]): 1.53 % ID/g | Drug uptake (Heart [19]): 0.99 % ID/g | Drug uptake (Heart [20]): 0.61 % ID/g | Drug uptake (Liver [21]): 15.89 % ID/g | Drug uptake (Liver [22]): 7.73 % ID/g | Drug uptake (Liver [23]): 6.48 % ID/g | Drug uptake (Liver [24]): 4.09 % ID/g | Drug uptake (Liver [25]): 4.86 % ID/g | Drug uptake (Liver [26]): 2.23 % ID/g | Drug uptake (Spleen [27]): 4.08 % ID/g | Drug uptake (Spleen [28]): 2.44 % ID/g | Drug uptake (Spleen [29]): 1.71 % ID/g | Drug uptake (Spleen [30]): 1.85 % ID/g | Drug uptake (Spleen [31]): 0.63 % ID/g | Drug uptake (Spleen [32]): 0.59 % ID/g | Drug uptake (Lung [33]): 14.5 % ID/g | Drug uptake (Lung [34]): 6.73 % ID/g | Drug uptake (Lung [35]): 4.88 % ID/g | Drug uptake (Lung [36]): 2.66 % ID/g | Drug uptake (Lung [37]): 2.1 % ID/g | Drug uptake (Lung [38]): 1.27 % ID/g | Drug uptake (Kidney [39]): 11.22 % ID/g | Drug uptake (Kidney [40]): 9.68 % ID/g | Drug uptake (Kidney [41]): 10.16 % ID/g | Drug uptake (Kidney [42]): 6.14 % ID/g | Drug uptake (Kidney [43]): 3.54 % ID/g | Drug uptake (Kidney [44]): 2.22 % ID/g | Drug uptake (Stomach [45]): 1.09 %ID | Drug uptake (Stomach [46]): 1.52 %ID | Drug uptake (Stomach [47]): 1.72 %ID | Drug uptake (Stomach [48]): 2.08 %ID | Drug uptake (Stomach [49]): 2.29 %ID | Drug uptake (Stomach [50]): 1.3 %ID | Drug uptake (Muscle tissue [51]): 3.97 % ID/g | Drug uptake (Muscle tissue [52]): 2.47 % ID/g | Drug uptake (Muscle tissue [53]): 2.06 % ID/g | Drug uptake (Muscle tissue [54]): 1.06 % ID/g | Drug uptake (Muscle tissue [55]): 0.84 % ID/g | Drug uptake (Muscle tissue [56]): 0.19 % ID/g
SMILES: O=C(/C=C/c1ccccc1)n1ccc2cc([125I])ccc21
